Measured values as given in ChEMBL document CHEMBL3421608, “Discovery and optimization of a novel series of Dyrk1B kinase inhibitors to explore a MEK resistance hypothesis” (J Med Chem, 2015).
Converted amounts (≈) assume the structure as drawn. The source made the active and inactive calls. No cut-off for these calls is given here.

Assays:
[1] = target: T1, Dual specificity tyrosine-phosphorylation-regulated kinase 1B (Homo sapiens, UniProt Q9Y463); experiment: Inhibition of recombinant Dyrk1B (unknown origin) using FITC-Asp-His-Thr-Gly-Phe-Leu-Thr-Glu-Tyr-Val-Ala-Thr-Arg-NH2 as substrate after 60 mins
T1 sequence (Q9Y463 whole entry): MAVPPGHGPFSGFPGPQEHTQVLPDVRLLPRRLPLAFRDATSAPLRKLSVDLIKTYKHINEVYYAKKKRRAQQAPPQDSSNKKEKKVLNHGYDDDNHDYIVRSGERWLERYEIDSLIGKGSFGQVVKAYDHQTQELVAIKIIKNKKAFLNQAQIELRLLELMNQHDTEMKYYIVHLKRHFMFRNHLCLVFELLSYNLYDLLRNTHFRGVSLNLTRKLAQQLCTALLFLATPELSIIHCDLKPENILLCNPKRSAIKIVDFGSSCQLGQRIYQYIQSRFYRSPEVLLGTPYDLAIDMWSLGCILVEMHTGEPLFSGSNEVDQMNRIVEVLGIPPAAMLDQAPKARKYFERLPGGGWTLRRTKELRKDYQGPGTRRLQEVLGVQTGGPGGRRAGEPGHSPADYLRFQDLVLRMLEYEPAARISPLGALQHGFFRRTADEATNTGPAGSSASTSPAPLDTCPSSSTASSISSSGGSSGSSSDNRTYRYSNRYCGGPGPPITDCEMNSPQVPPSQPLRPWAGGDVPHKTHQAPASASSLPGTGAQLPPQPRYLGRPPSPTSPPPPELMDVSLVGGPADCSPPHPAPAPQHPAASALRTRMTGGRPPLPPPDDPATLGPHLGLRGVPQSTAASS

[2] = target: Insulin-like growth factor 1 receptor (Homo sapiens, UniProt P08069); experiment: Inhibition of human recombinant N-terminal His6-tagged IGF-1R using fluorescence substrate after 80 mins by caliper off-chip incubation mobility shift assay
Sequence of Insulin-like growth factor 1 receptor (P08069 31-736 limits assumed): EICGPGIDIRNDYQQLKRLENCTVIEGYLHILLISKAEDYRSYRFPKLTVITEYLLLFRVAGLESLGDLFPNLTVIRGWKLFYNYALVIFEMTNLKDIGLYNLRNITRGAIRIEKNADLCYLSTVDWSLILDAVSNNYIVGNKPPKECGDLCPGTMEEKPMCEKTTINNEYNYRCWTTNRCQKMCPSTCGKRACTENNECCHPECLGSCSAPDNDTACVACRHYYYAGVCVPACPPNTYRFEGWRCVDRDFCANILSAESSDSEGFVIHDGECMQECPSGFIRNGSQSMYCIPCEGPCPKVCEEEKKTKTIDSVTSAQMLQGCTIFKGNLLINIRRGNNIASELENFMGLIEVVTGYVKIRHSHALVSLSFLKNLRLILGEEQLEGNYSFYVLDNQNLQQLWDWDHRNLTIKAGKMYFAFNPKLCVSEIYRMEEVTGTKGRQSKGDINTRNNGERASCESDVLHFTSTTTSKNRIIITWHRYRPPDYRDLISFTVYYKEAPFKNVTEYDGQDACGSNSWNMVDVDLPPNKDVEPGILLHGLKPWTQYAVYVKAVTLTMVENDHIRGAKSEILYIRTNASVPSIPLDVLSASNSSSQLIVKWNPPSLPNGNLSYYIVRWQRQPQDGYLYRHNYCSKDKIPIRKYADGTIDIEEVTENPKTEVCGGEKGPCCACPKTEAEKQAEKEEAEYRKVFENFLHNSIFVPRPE
Sequence of Insulin-like growth factor 1 receptor (P08069 741-1367 limits assumed): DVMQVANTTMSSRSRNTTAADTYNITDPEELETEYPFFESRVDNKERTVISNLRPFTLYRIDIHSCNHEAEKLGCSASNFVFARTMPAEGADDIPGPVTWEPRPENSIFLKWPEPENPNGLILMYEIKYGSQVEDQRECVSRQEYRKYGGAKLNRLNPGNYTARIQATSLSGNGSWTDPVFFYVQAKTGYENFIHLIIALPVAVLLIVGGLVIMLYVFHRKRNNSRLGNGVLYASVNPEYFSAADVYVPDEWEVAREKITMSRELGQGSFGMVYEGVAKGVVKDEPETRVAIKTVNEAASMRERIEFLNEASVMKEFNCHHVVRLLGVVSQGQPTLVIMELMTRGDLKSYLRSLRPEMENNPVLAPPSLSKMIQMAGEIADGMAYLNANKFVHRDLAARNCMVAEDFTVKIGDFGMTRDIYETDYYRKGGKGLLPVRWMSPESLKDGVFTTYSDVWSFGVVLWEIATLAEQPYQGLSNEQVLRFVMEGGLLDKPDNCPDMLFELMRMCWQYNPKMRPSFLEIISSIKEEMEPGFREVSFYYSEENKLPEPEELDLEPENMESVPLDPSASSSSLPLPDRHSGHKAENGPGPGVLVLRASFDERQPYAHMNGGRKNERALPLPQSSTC

[3] = target: Cyclin-dependent kinase 2 (Homo sapiens, UniProt P24941); experiment: Inhibition of human recombinant full length C-terminal His6-tagged CDK2 expressed in baculovirus infected Sf21 insect cells using fluorescence substrate after 60 mins by caliper off-chip incubation mobility shift assay
[4] = Intrinsic clearance in Wistar Han rat hepatocytes assessed per 10^6 cells; type: ADME, cell-based, Hepatocyte; conditions: read-out: CLH
Summary of the method: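 Intrinsic clearance in Wistar Han rat hepatocytes, expressed as μL/min/1 × 10⁶ cells.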

[5] = Clearance in Wistar Han rat plasma at 2 umol/kg; type: ADME, cell-free
[6] = target: T1, Dual specificity tyrosine-phosphorylation-regulated kinase 1B; experiment: Inhibition of human full length C-terminal c-Myc tagged Dyrk1B phosphorylation overexpressed in monkey COS1 cells after 5 hrs by ELISA; type: cell-based, COS-1
[7] = Oral bioavailability in Wistar Han rat at 3 umol/kg; type: ADME, organism-based; conditions: in vivo
[8] = Aqueous solubility of the compound at pH 7.4; type: physicochemical; conditions: buffer
[9] = target: Dual specificity tyrosine-phosphorylation-regulated kinase 1A (Homo sapiens) (UniProt Q13627); experiment: Inhibition of Dyrk1A (unknown origin) at 1 uM
Summary of the method: (§1)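 Kinase panel of 124 kinases; single test concentration of 1 μM.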

[10] = target: T2, Dual specificity tyrosine-phosphorylation-regulated kinase 2 (Homo sapiens) (UniProt Q92630); experiment: Inhibition of Dyrk2 (unknown origin) at 1 uM; summary of the method: as §1
T2 sequence (whole entry): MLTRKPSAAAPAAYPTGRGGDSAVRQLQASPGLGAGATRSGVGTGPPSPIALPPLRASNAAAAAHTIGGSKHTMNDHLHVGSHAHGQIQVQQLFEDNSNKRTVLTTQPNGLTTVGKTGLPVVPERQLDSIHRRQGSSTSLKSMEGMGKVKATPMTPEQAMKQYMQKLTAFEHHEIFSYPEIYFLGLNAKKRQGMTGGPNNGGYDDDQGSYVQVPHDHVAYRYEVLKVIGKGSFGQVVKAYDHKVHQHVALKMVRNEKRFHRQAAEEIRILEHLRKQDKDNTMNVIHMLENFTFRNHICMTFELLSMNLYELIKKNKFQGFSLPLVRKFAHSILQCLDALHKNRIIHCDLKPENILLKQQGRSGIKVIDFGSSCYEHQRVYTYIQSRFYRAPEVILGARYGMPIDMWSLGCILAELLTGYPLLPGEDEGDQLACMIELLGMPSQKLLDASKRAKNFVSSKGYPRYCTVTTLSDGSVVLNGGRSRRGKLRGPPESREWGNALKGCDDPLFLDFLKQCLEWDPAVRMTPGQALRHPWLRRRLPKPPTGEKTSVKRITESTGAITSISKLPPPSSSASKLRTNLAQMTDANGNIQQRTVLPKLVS

[11] = target: T3, Dual specificity tyrosine-phosphorylation-regulated kinase 3 (Homo sapiens) (UniProt O43781); experiment: Inhibition of Dyrk3 (unknown origin) at 1 uM; summary of the method: as §1
T3 sequence (whole entry): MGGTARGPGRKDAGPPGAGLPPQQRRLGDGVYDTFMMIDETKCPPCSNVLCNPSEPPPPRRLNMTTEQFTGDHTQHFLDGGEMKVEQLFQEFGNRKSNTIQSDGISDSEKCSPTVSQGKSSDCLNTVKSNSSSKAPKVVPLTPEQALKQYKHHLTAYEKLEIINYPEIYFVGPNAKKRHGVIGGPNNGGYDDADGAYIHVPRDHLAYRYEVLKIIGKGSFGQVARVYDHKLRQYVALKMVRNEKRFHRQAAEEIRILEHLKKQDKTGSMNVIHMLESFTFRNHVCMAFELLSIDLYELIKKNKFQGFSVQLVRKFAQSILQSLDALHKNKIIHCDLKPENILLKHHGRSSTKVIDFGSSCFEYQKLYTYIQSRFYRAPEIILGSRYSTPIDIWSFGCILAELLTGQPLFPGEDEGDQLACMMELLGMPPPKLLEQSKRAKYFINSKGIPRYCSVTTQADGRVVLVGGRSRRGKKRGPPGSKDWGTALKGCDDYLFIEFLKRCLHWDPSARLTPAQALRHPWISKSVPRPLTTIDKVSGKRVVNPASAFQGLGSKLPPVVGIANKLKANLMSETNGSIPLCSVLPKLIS

[12] = test system: A-375; experiment: Cytotoxicity against human A375 cells at 1.33 uM after 72 hrs by calcein green AM/propidium iodide staining-based assay in presence of AZD6244 relative to control; type: functional, cell-based
Summary of the method: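 A375 melanoma cells treated with AZD6244 with or without Dyrk1B inhibitor at 1.33 μM for 72 h. Viability by calcein green AM and propidium iodide staining; percentage of dead cells is mean and SEM of at least two separate experiments.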

[13] = target: T4, Dual specificity tyrosine-phosphorylation-regulated kinase 2 (Homo sapiens, UniProt Q92630); experiment: Inhibition of GST-tagged Dyrk2 (unknown origin) expressed in Escherichia coli using [33P]ATP[gammaP]/DYRKtide as substrate after 5 mins by liquid scintillation counting analysis
T4 sequence (Q92630 whole entry): T2 sequence (whole entry)

[14] = target: T5, Dual specificity tyrosine-phosphorylation-regulated kinase 4 (Homo sapiens, UniProt Q9NR20); experiment: Inhibition of GST-tagged Dyrk4 (unknown origin) expressed in Escherichia coli using [33P]ATP[gammaP]/DYRKtide as substrate after 5 mins by liquid scintillation counting analysis
T5 sequence (Q9NR20 whole entry): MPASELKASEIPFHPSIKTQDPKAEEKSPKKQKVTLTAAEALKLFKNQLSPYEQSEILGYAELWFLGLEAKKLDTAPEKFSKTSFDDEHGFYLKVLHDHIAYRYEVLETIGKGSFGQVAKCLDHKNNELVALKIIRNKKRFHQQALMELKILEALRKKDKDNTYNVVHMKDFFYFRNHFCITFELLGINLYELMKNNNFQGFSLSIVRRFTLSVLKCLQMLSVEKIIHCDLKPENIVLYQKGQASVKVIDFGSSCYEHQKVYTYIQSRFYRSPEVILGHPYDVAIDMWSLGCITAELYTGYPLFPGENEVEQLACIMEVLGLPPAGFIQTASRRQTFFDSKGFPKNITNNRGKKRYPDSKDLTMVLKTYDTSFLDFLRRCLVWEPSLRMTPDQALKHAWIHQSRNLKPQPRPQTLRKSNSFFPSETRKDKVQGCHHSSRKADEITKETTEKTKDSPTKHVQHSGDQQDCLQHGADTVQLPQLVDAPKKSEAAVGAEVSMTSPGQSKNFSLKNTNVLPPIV

[15] = Clearance in Wistar Han rat blood at 2 umol/kg; type: ADME, tissue-based; conditions: whole blood
[16] = organism: Homo sapiens; experiment: Selectivity ratio of IC50 for human recombinant N-terminal His6-tagged IGF-1R to IC50 for recombinant Dyrk1B (unknown origin)

| SMILES | IC50 [1] | IC50 [2] | IC50 [3] | hepatocyte CLint [4] | clearance [5] | IC50 [6] | bioavailability [7] | also measured |
| --- | --- | --- | --- | --- | --- | --- | --- | --- |
| O=C(NC1CCCC1)c1ccc(-c2cc(-c3cc4c([nH]3)CCNC4=O)ccn2)cc1 | 43 nM |  |  |  |  |  |  |  |
| Cc1nccc2c(-c3ccnc(-c4ccc(S(C)(=O)=O)cc4)n3)c[nH]c12 | 14 nM | > 29000 nM | > 100000 nM | 9 µL/min/1e6 cells | 24 mL/min/kg | 2120 nM | 4% |  |
| Cc1nccc(-c2c[nH]c3cnccc23)n1 | 17 nM | > 100000 nM | 38400 nM |  |  | 3070 nM |  |  |
| COc1cc(N2CCN(C(C)=O)CC2)ccc1Nc1cc(-c2cn(C)c3cnccc23)ncn1 | 34 nM | > 100000 nM | 14800 nM | 11 µL/min/1e6 cells | 16 mL/min/kg |  | 5% | solubility [8]: 53 µM (≈ 24.2 µg/mL) |
| O=C(NC1CCCC1)c1ccc(-c2nccc(-c3c[nH]c4cnccc34)n2)cc1 | 98 nM | 67700 nM | 45900 nM | 32 µL/min/1e6 cells |  |  |  |  |
| CS(=O)(=O)c1ccc(-c2nccc(-c3c[nH]c4cnccc34)n2)cc1 | 21 nM | > 100000 nM | 16900 nM | 129 µL/min/1e6 cells |  | 898 nM | 0% |  |
| Cc1nccc(-c2cn(Cc3ccccc3)c3cnccc23)n1 | 7 nM | > 100000 nM | 56700 nM |  |  | 194 nM |  | Activity [12]: inactive |
| COc1cc(N2CCN(C)CC2)ccc1Nc1nccc(-c2cn(C)c3c(C)nccc23)n1 | 9 nM | 3170 nM | 13700 nM | 6 µL/min/1e6 cells | 24 mL/min/kg | 168 nM | 14% | solubility [8]: 4 µM (≈ 1.77 µg/mL) |
| COc1cc(N2CCN(C)CC2)ccc1Nc1nccc(-c2c[nH]c3c(C)nccc23)n1 | 5 nM | 51 nM | 17400 nM | < 5 µL/min/1e6 cells | 38 mL/min/kg | 83 nM | 0% |  |
| COc1ccc2c(c1)[nH]c1c(C)nccc12 [HARMINE] |  |  |  |  |  |  |  | IC50 [13]: 2000 nM; IC50 [14]: 74000 nM |
| c1cc2c(-c3ccnc4[nH]ccc34)c[nH]c2cn1 | 3 nM | 7990 nM | 314 nM |  |  | 378 nM |  |  |
| C(=C\c1nccc(-c2c[nH]c3cnccc23)n1)/c1ccccc1 | 7 nM | 46900 nM | 5180 nM |  |  | 192 nM |  | Activity [12]: inactive |

The next lines start with results.

| IC50 [1] | IC50 [2] | IC50 [3] | hepatocyte CLint [4] | clearance [5] | IC50 [6] | bioavailability [7] | SMILES | also measured |
| --- | --- | --- | --- | --- | --- | --- | --- | --- |
| 9 nM | 965 nM | 2000 nM | < 1 µL/min/1e6 cells | 137 mL/min/kg |  |  | COc1cc(N2CCN(C(C)=O)CC2)ccc1Nc1nccc(-c2c[nH]c3cnccc23)n1 |  |
| 25 nM | 30 nM | 20 nM |  |  |  |  | CN1CCN(c2ccc(Nc3ncc(Cl)c(-c4c[nH]c5cnccc45)n3)cc2)CC1 |  |
| 4 nM | 72 nM | 10500 nM | 6 µL/min/1e6 cells |  |  |  | COc1cc(N2CCN(C)CC2)ccc1Nc1nccc(-c2c[nH]c3cnc(C)cc23)n1 |  |
| 1 nM | 34100 nM | 12300 nM | 11 µL/min/1e6 cells | 375 mL/min/kg | 282 nM |  | COc1cc(N2CCN(C)CC2)ccc1Nc1cc(-c2c[nH]c3cnccc23)ncn1 |  |
| 4 nM | 1490 nM | 1820 nM | 21 µL/min/1e6 cells |  | 85 nM |  | COc1cc(N2CCN(C)CC2)ccc1Nc1nccc(-c2c[nH]c3cnccc23)n1 | inhibition [9]: 90%; inhibition [10]: 92%; inhibition [11]: 83% |
| 16 nM | 40500 nM | 14100 nM | 9 µL/min/1e6 cells | 239 mL/min/kg |  |  | COc1cc(N2CCN(C(C)=O)CC2)ccc1Nc1cc(-c2c[nH]c3cnccc23)ncn1 |  |
| 2 nM | > 100000 nM | 577 nM | 13 µL/min/1e6 cells | 179 mL/min/kg | 453 nM |  | CN1CCN(c2ccc(Nc3cc(-c4c[nH]c5cnccc45)ncn3)cc2)CC1 |  |
| 85 nM | 2410 nM | 33200 nM | 49 µL/min/1e6 cells |  | 9960 nM | 13% | CN1CCN(c2ccc(Nc3cc(-c4c[nH]c5ccccc45)ncn3)cc2)CC1 | clearance [15]: 42 mL/min/kg; Ratio IC50 [16]: 28 |
